In ChEMBL document CHEMBL3046278, “Design, synthesis and antifungal/insecticidal evaluation of novel cinnamide derivatives” (2011):

Each compound was assayed on Cytospora mali (assay: Antifungal activity against Valsa mali assessed as inhibition of mycelium growth at 50 ug/ml relative to control).
Type: functional
Method in brief: (§1)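 Mycelial growth inhibition on mycelial disks, compared with untreated control, using colony diameters: (control − treatment)/(control − disk diameter) × 100. Run twice, four replicates each.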

Point of comparison: `CO/C=C(/C(=O)OC)c1ccccc1Oc1cc(Oc2ccccc2C#N)ncn1` [AZOXYSTROBIN], inhibition at 50 µg/mL 92%. Against it:
- Cc1ccc(/C(=C/C(=O)NCCc2ccc(O)cc2)c2ccncc2)cc1 — lower, -2.3%
- Cc1ccc(/C(=C/C(=O)NCCc2ccc(O)cc2)c2ccncc2)cc1C — lower, -2.3%
- Cc1ccc(/C(=C/C(=O)NCCc2ccccc2)c2ccnc(Cl)c2)cc1 — lower, 48%
- Cc1ccc(/C(=C/C(=O)NCCc2ccccc2)c2ccnc(Cl)c2)c(C)c1 — lower, 31%
- COc1ccc(/C(=C/C(=O)NCCc2ccccc2)c2ccnc(Cl)c2)cc1 — lower, -6.3%
- COc1ccc(CCNC(=O)/C=C(\c2ccnc(Cl)c2)c2ccc(C)c(C)c2)cc1OC — lower, 36%
- COc1ccc(CCNC(=O)/C=C(\c2ccnc(Cl)c2)c2ccc(C)cc2C)cc1OC — lower, 29%
- COc1ccc(CCNC(=O)/C=C(/c2ccc(C(C)(C)C)cc2)c2ccnc(Cl)c2)cc1OC — lower, 18%
- Cc1ccc(/C(=C/C(=O)NCCc2ccc(O)cc2)c2ccnc(Cl)c2)cc1 — lower, 29%
- COC(=O)Nc1nc2ccccc2[nH]1 [CARBENDAZIM] — higher, 100%
- N#Cc1c(Cl)c(Cl)c(Cl)c(C#N)c1Cl [CHLOROTHALONIL] — lower, 88%

Each compound was assayed on Botrytis cinerea (assay: Antifungal activity against Botryotinia fuckeliana assessed as inhibition of mycelium growth at 50 ug/ml relative to control).
Type: functional
Method in brief: as §1

Point of comparison: `Cc1ccc(/C(=C/C(=O)NCCc2ccccc2)c2ccnc(Cl)c2)c(C)c1`, inhibition at 50 µg/mL 43%. Against it:
- Cc1ccc(/C(=C/C(=O)NCCc2ccc(O)cc2)c2ccncc2)cc1 — higher, 47%
- Cc1ccc(/C(=C/C(=O)NCCc2ccc(O)cc2)c2ccncc2)cc1C — higher, 64%
- Cc1ccc(/C(=C/C(=O)NCCc2ccccc2)c2ccnc(Cl)c2)cc1 — higher, 44%
- COc1ccc(/C(=C/C(=O)NCCc2ccccc2)c2ccnc(Cl)c2)cc1 — higher, 55%
- COc1ccc(CCNC(=O)/C=C(\c2ccnc(Cl)c2)c2ccc(C)c(C)c2)cc1OC — lower, 33%
- COc1ccc(CCNC(=O)/C=C(\c2ccnc(Cl)c2)c2ccc(C)cc2C)cc1OC — lower, 40%
- COc1ccc(CCNC(=O)/C=C(/c2ccc(C(C)(C)C)cc2)c2ccnc(Cl)c2)cc1OC — higher, 48%
- Cc1ccc(/C(=C/C(=O)NCCc2ccc(O)cc2)c2ccnc(Cl)c2)cc1 — lower, 33%
- CO/C=C(/C(=O)OC)c1ccccc1Oc1cc(Oc2ccccc2C#N)ncn1 [AZOXYSTROBIN] — higher, 80%
- COC(=O)Nc1nc2ccccc2[nH]1 [CARBENDAZIM] — lower, 38%
- N#Cc1c(Cl)c(Cl)c(Cl)c(C#N)c1Cl [CHLOROTHALONIL] — higher, 95%

The compounds below were run on Colletotrichum lindemuthianum (assay: Antifungal activity against Colletotrichum lindemuthianum assessed as inhibition of mycelium growth at 50 ug/ml relative to control).
Type: functional
Method in brief: as §1

Point of comparison: `COc1ccc(CCNC(=O)/C=C(\c2ccnc(Cl)c2)c2ccc(C)cc2C)cc1OC`, inhibition at 50 µg/mL 42.5%. Against it:
- Cc1ccc(/C(=C/C(=O)NCCc2ccc(O)cc2)c2ccncc2)cc1 — lower, 28.4%
- Cc1ccc(/C(=C/C(=O)NCCc2ccc(O)cc2)c2ccncc2)cc1C — lower, 38.8%
- Cc1ccc(/C(=C/C(=O)NCCc2ccccc2)c2ccnc(Cl)c2)cc1 — higher, 59.7%
- Cc1ccc(/C(=C/C(=O)NCCc2ccccc2)c2ccnc(Cl)c2)c(C)c1 — higher, 47%
- COc1ccc(/C(=C/C(=O)NCCc2ccccc2)c2ccnc(Cl)c2)cc1 — higher, 43.3%
- COc1ccc(CCNC(=O)/C=C(\c2ccnc(Cl)c2)c2ccc(C)c(C)c2)cc1OC — lower, 23.9%
- COc1ccc(CCNC(=O)/C=C(/c2ccc(C(C)(C)C)cc2)c2ccnc(Cl)c2)cc1OC — lower, 22.4%
- Cc1ccc(/C(=C/C(=O)NCCc2ccc(O)cc2)c2ccnc(Cl)c2)cc1 — lower, 16.4%
- COC(=O)Nc1nc2ccccc2[nH]1 [CARBENDAZIM] — higher, 82.1%

What follows are compounds tested on Bursaphelenchus xylophilus (assay: Nematicidal activity against Bursaphelenchus xylophilus assessed as mortality at 200 mg/L after 48 hr relative to control).
Type: functional
Method in brief: (§2)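 Compounds dissolved in acetone and diluted with distilled water to a 200 mg L-1 working solution. Distilled water served as blank, triplicate. Mortality counted at 24, 48 and 72 h, then corrected against the negative control with Abbott's formula.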

Point of comparison: `COc1ccc(CCNC(=O)/C=C(\c2ccnc(Cl)c2)c2ccc(C)cc2C)cc1OC`, Activity 34.02%. Against it:
- Cc1ccc(/C(=C/C(=O)NCCc2ccc(O)cc2)c2ccncc2)cc1 — lower, 16.7%
- Cc1ccc(/C(=C/C(=O)NCCc2ccc(O)cc2)c2ccncc2)cc1C — lower, 22.6%
- Cc1ccc(/C(=C/C(=O)NCCc2ccccc2)c2ccnc(Cl)c2)cc1 — lower, 28.13%
- Cc1ccc(/C(=C/C(=O)NCCc2ccccc2)c2ccnc(Cl)c2)c(C)c1 — lower, 24.44%
- COc1ccc(/C(=C/C(=O)NCCc2ccccc2)c2ccnc(Cl)c2)cc1 — higher, 38.82%
- COc1ccc(CCNC(=O)/C=C(\c2ccnc(Cl)c2)c2ccc(C)c(C)c2)cc1OC — lower, 17.81%
- COc1ccc(CCNC(=O)/C=C(/c2ccc(C(C)(C)C)cc2)c2ccnc(Cl)c2)cc1OC — higher, 38.82%
- Cc1ccc(/C(=C/C(=O)NCCc2ccc(O)cc2)c2ccnc(Cl)c2)cc1 — lower, 12.65%

What follows are compounds tested on Bursaphelenchus xylophilus (assay: Nematicidal activity against Bursaphelenchus xylophilus assessed as mortality at 200 mg/L after 24 hr relative to control).
Type: functional
Method in brief: as §2

Point of comparison: `COc1ccc(CCNC(=O)/C=C(/c2ccc(C(C)(C)C)cc2)c2ccnc(Cl)c2)cc1OC`, Activity 4.33%. Against it:
- Cc1ccc(/C(=C/C(=O)NCCc2ccc(O)cc2)c2ccncc2)cc1 — higher, 8.27%
- Cc1ccc(/C(=C/C(=O)NCCc2ccc(O)cc2)c2ccncc2)cc1C — higher, 11.86%
- Cc1ccc(/C(=C/C(=O)NCCc2ccccc2)c2ccnc(Cl)c2)cc1 — higher, 15.8%
- Cc1ccc(/C(=C/C(=O)NCCc2ccccc2)c2ccnc(Cl)c2)c(C)c1 — higher, 22.97%
- COc1ccc(/C(=C/C(=O)NCCc2ccccc2)c2ccnc(Cl)c2)cc1 — higher, 13.65%
- COc1ccc(CCNC(=O)/C=C(\c2ccnc(Cl)c2)c2ccc(C)c(C)c2)cc1OC — higher, 8.63%
- COc1ccc(CCNC(=O)/C=C(\c2ccnc(Cl)c2)c2ccc(C)cc2C)cc1OC — higher, 19.02%
- Cc1ccc(/C(=C/C(=O)NCCc2ccc(O)cc2)c2ccnc(Cl)c2)cc1 — higher, 7.56%

The compounds below were run on Sclerotinia sclerotiorum (assay: Antifungal activity against Sclerotinia sclerotiorum assessed as inhibition of mycelium growth at 50 ug/ml relative to control).
Type: functional
Method in brief: as §1

Point of comparison: `CC(C)(C)c1ccc(/C(=C/C(=O)N2CCOCC2)c2ccnc(Cl)c2)cc1` [PYRIMORPH], inhibition at 50 µg/mL 79%. Against it:
- Cc1ccc(/C(=C/C(=O)NCCc2ccc(O)cc2)c2ccncc2)cc1 — lower, 5.3%
- Cc1ccc(/C(=C/C(=O)NCCc2ccc(O)cc2)c2ccncc2)cc1C — lower, 27%
- Cc1ccc(/C(=C/C(=O)NCCc2ccccc2)c2ccnc(Cl)c2)cc1 — lower, 37%
- Cc1ccc(/C(=C/C(=O)NCCc2ccccc2)c2ccnc(Cl)c2)c(C)c1 — lower, 24%
- COc1ccc(/C(=C/C(=O)NCCc2ccccc2)c2ccnc(Cl)c2)cc1 — lower, 42%
- COc1ccc(CCNC(=O)/C=C(\c2ccnc(Cl)c2)c2ccc(C)c(C)c2)cc1OC — lower, 28%
- COc1ccc(CCNC(=O)/C=C(\c2ccnc(Cl)c2)c2ccc(C)cc2C)cc1OC — lower, 68%
- COc1ccc(CCNC(=O)/C=C(/c2ccc(C(C)(C)C)cc2)c2ccnc(Cl)c2)cc1OC — lower, 53%
- Cc1ccc(/C(=C/C(=O)NCCc2ccc(O)cc2)c2ccnc(Cl)c2)cc1 — lower, 29%
- CO/C=C(/C(=O)OC)c1ccccc1Oc1cc(Oc2ccccc2C#N)ncn1 [AZOXYSTROBIN] — higher, 100%
- COC(=O)Nc1nc2ccccc2[nH]1 [CARBENDAZIM] — higher, 100%
- N#Cc1c(Cl)c(Cl)c(Cl)c(C#N)c1Cl [CHLOROTHALONIL] — lower, 70%

Each compound was assayed on Phytophthora nicotianae (assay: Antifungal activity against Phytophthora parasitica assessed as inhibition of mycelium growth at 50 ug/ml relative to control).
Type: functional
Method in brief: as §1

Point of comparison: `Cc1ccc(/C(=C/C(=O)NCCc2ccccc2)c2ccnc(Cl)c2)cc1`, inhibition at 50 µg/mL 24.4%. Against it:
- Cc1ccc(/C(=C/C(=O)NCCc2ccc(O)cc2)c2ccncc2)cc1 — lower, -17.7%
- Cc1ccc(/C(=C/C(=O)NCCc2ccc(O)cc2)c2ccncc2)cc1C — lower, 14.5%
- Cc1ccc(/C(=C/C(=O)NCCc2ccccc2)c2ccnc(Cl)c2)c(C)c1 — lower, 11.3%
- COc1ccc(/C(=C/C(=O)NCCc2ccccc2)c2ccnc(Cl)c2)cc1 — lower, -2.42%
- COc1ccc(CCNC(=O)/C=C(\c2ccnc(Cl)c2)c2ccc(C)c(C)c2)cc1OC — lower, 14.2%
- COc1ccc(CCNC(=O)/C=C(\c2ccnc(Cl)c2)c2ccc(C)cc2C)cc1OC — lower, 22.6%
- COc1ccc(CCNC(=O)/C=C(/c2ccc(C(C)(C)C)cc2)c2ccnc(Cl)c2)cc1OC — lower, -8.06%
- Cc1ccc(/C(=C/C(=O)NCCc2ccc(O)cc2)c2ccnc(Cl)c2)cc1 — lower, -18.5%
- CO/C=C(/C(=O)OC)c1ccccc1Oc1cc(Oc2ccccc2C#N)ncn1 [AZOXYSTROBIN] — higher, 37.9%
- COC(=O)Nc1nc2ccccc2[nH]1 [CARBENDAZIM] — lower, 14.5%
- N#Cc1c(Cl)c(Cl)c(Cl)c(C#N)c1Cl [CHLOROTHALONIL] — higher, 63.7%

What follows are compounds tested on Bursaphelenchus xylophilus (assay: Nematicidal activity against Bursaphelenchus xylophilus assessed as mortality at 200 mg/L after 72 hr relative to control).
Type: functional
Method in brief: as §2

Point of comparison: `Cc1ccc(/C(=C/C(=O)NCCc2ccc(O)cc2)c2ccncc2)cc1C`, Activity 32.22%. Against it:
- Cc1ccc(/C(=C/C(=O)NCCc2ccc(O)cc2)c2ccncc2)cc1 — lower, 19.29%
- Cc1ccc(/C(=C/C(=O)NCCc2ccccc2)c2ccnc(Cl)c2)cc1 — higher, 35.35%
- Cc1ccc(/C(=C/C(=O)NCCc2ccccc2)c2ccnc(Cl)c2)c(C)c1 — lower, 27.91%
- COc1ccc(/C(=C/C(=O)NCCc2ccccc2)c2ccnc(Cl)c2)cc1 — higher, 42.01%
- COc1ccc(CCNC(=O)/C=C(\c2ccnc(Cl)c2)c2ccc(C)c(C)c2)cc1OC — lower, 21.64%
- COc1ccc(CCNC(=O)/C=C(\c2ccnc(Cl)c2)c2ccc(C)cc2C)cc1OC — higher, 38.09%
- COc1ccc(CCNC(=O)/C=C(/c2ccc(C(C)(C)C)cc2)c2ccnc(Cl)c2)cc1OC — higher, 45.15%
- Cc1ccc(/C(=C/C(=O)NCCc2ccc(O)cc2)c2ccnc(Cl)c2)cc1 — lower, 14.2%

Each compound was assayed on Rhizoctonia solani (assay: Antifungal activity against Rhizoctonia solani assessed as inhibition of mycelium growth at 50 ug/ml relative to control).
Type: functional
Method in brief: as §1

Point of comparison: `N#Cc1c(Cl)c(Cl)c(Cl)c(C#N)c1Cl` [CHLOROTHALONIL], inhibition at 50 µg/mL 75.5%. Against it:
- Cc1ccc(/C(=C/C(=O)NCCc2ccc(O)cc2)c2ccncc2)cc1 — lower, 10.3%
- Cc1ccc(/C(=C/C(=O)NCCc2ccc(O)cc2)c2ccncc2)cc1C — lower, 16.1%
- Cc1ccc(/C(=C/C(=O)NCCc2ccccc2)c2ccnc(Cl)c2)cc1 — higher, 93.9%
- Cc1ccc(/C(=C/C(=O)NCCc2ccccc2)c2ccnc(Cl)c2)c(C)c1 — lower, 4.52%
- COc1ccc(/C(=C/C(=O)NCCc2ccccc2)c2ccnc(Cl)c2)cc1 — lower, 13.6%
- COc1ccc(CCNC(=O)/C=C(\c2ccnc(Cl)c2)c2ccc(C)c(C)c2)cc1OC — lower, 23.8%
- COc1ccc(CCNC(=O)/C=C(\c2ccnc(Cl)c2)c2ccc(C)cc2C)cc1OC — lower, 35.5%
- COc1ccc(CCNC(=O)/C=C(/c2ccc(C(C)(C)C)cc2)c2ccnc(Cl)c2)cc1OC — lower, 14.8%
- Cc1ccc(/C(=C/C(=O)NCCc2ccc(O)cc2)c2ccnc(Cl)c2)cc1 — lower, 72.9%
- CO/C=C(/C(=O)OC)c1ccccc1Oc1cc(Oc2ccccc2C#N)ncn1 [AZOXYSTROBIN] — higher, 89%
- COC(=O)Nc1nc2ccccc2[nH]1 [CARBENDAZIM] — higher, 100%
- CC(C)(C)c1ccc(/C(=C/C(=O)N2CCOCC2)c2ccnc(Cl)c2)cc1 [PYRIMORPH] — higher, 97.2%
